Experimental data: ChEMBL document CHEMBL4680284, “Doxorubicin and Aclarubicin: Shuffling Anthracycline Glycans for Improved Anticancer Agents” (J Med Chem, 2020)
Blank lines part the entries; values can stand above or below the compound they belong to. The source made the active and inactive calls. The calls are words filed in the database; no cut-off is given here.

Key:
MEL-JUSO [1] = assay: Cytotoxicity in human MEL-JUSO cells assessed as reduction in cell viability incubated for 2 hrs by Cell-titer-blue assay; assay type: functional, cell-based
Method in brief: (§1)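 The drugs were then removed and the cells grown a further 72 h before a CellTiter-Blue viability read. Survival was normalized to the untreated control and background-corrected, with mean ± SD from three experiments. Culture was at 37 °C in 5% CO2.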

[2] = target: DNA topoisomerase 2-alpha (Homo sapiens) (UniProt P11388); assay: Induction of relocalization of GFP-tagged Topo2a (unknown origin) expressed in human MEL-JUSO cells at 10 uM incubated for 15 mins; assay type: cell-based
Method in brief: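 MelJuSo cells were transiently transfected with a TopoIIα-GFP construct and imaged live by confocal microscopy. Relocalization of TopoIIα was expressed as a fractional distance.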

U-87 MG = assay: Cytotoxicity in human U87 cells assessed as reduction in cell viability incubated for 2 hrs by Cell-titer-blue assay; assay type: functional, cell-based, U-87MG ATCC; method in brief: as §1
K562 = assay: Cytotoxicity in human K562 cells assessed as reduction in cell viability incubated for 2 hrs by Cell-titer-blue assay; assay type: functional, cell-based; settings: K562, 2 h
Method in brief: as §1, with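 “CO2. Media with 8% FCS were RPMI-1640 (DU145, HCT116, K562, PC3), IMDM (MelJuSo) and DMEM (U87).” for “CO2.”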

DNA [3] = assay: Induction of DNA damage in human K562 cells assessed as induction of DNA break formation by measuring H2AX phosphorylation at 10 uM incubated for 2 hrs by Western blot analysis; assay type: cell-based
Method in brief: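 K562 cells were given 10 μM drug for 2 h, then washed extensively. They were lysed in SDS sample buffer (2% SDS, 60 mM Tris–HCl pH 6.8) and run on SDS-PAGE. Blots were probed for γH2AX (1:1000), with β-actin (1:10000) as the loading control. The γH2AX signal was quantified relative to actin.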

DU-145 = assay: Cytotoxicity in human DU-145 cells assessed as reduction in cell viability incubated for 2 hrs by Cell-titer-blue assay; assay type: functional, cell-based; settings: DU-145, 2 h; method in brief: as §1
PC-3 = assay: Cytotoxicity in human PC-3 cells assessed as reduction in cell viability incubated for 2 hrs by Cell-titer-blue assay; assay type: functional, cell-based; settings: PC-3, 2 h; method in brief: as §1
HCT-116 = assay: Cytotoxicity in human HCT-116 cells assessed as reduction in cell viability incubated for 2 hrs by Cell-titer-blue assay; assay type: functional, cell-based; settings: HCT-116, 2 h; method in brief: as §1
[4] = Drug uptake in human K562 cells at 1 uM by flow cytometry relative to aclarubicin; assay type: ADME, cell-based; settings: k562, 1 µM
Method in brief: (§2)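 K562 cells in RPMI-1640 with 8% FCS were exposed to 1 μM drug for 2 h. They were then washed, collected and fixed with paraformaldehyde. The intrinsic anthracycline fluorescence was read by flow cytometry with a 561 nm laser and a 610/20 nm detector.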

MEL-JUSO [5] = assay: Induction of histone eviction in human MEL-JUSO cells assessed as release of photoactivated green fluorescent protein-labeled histone H2A at 10 uM incubated for 2 hrs by time-lapse confocal microscopy; assay type: functional, cell-based
Method in brief: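 MelJuSo cells stably expressing PAGFP-H2A were kept in IMDM with 8% FCS and G-418. Nuclear regions were photoactivated and 10 μM drug was added. Time-lapse confocal imaging (63× lens, climate chamber) followed the loss of fluorescence from the activated regions. Values are mean ± SD of 10–20 cells from at least three independent experiments.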

DNA [6] = assay: Induction of DNA damage in human K562 cells assessed as induction of DNA break formation by measuring H2AX phosphorylation at 10 uM incubated for 2 hrs by constant-field gel […] method; assay type: cell-based
Method in brief: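 K562 cells were exposed to 10 μM drug for 2 h and washed extensively. DNA double-strand breaks were then resolved by constant-field gel electrophoresis and the images quantified. Results are mean ± SD of three independent experiments.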

[7] = Drug uptake in human K562 cells at 1 uM by flow cytometry relative to doxorubicin; assay type: ADME, cell-based; settings: k562, 1 µM; method in brief: as §2

Sequence of DNA topoisomerase 2-alpha (Homo sapiens) (P11388 whole entry): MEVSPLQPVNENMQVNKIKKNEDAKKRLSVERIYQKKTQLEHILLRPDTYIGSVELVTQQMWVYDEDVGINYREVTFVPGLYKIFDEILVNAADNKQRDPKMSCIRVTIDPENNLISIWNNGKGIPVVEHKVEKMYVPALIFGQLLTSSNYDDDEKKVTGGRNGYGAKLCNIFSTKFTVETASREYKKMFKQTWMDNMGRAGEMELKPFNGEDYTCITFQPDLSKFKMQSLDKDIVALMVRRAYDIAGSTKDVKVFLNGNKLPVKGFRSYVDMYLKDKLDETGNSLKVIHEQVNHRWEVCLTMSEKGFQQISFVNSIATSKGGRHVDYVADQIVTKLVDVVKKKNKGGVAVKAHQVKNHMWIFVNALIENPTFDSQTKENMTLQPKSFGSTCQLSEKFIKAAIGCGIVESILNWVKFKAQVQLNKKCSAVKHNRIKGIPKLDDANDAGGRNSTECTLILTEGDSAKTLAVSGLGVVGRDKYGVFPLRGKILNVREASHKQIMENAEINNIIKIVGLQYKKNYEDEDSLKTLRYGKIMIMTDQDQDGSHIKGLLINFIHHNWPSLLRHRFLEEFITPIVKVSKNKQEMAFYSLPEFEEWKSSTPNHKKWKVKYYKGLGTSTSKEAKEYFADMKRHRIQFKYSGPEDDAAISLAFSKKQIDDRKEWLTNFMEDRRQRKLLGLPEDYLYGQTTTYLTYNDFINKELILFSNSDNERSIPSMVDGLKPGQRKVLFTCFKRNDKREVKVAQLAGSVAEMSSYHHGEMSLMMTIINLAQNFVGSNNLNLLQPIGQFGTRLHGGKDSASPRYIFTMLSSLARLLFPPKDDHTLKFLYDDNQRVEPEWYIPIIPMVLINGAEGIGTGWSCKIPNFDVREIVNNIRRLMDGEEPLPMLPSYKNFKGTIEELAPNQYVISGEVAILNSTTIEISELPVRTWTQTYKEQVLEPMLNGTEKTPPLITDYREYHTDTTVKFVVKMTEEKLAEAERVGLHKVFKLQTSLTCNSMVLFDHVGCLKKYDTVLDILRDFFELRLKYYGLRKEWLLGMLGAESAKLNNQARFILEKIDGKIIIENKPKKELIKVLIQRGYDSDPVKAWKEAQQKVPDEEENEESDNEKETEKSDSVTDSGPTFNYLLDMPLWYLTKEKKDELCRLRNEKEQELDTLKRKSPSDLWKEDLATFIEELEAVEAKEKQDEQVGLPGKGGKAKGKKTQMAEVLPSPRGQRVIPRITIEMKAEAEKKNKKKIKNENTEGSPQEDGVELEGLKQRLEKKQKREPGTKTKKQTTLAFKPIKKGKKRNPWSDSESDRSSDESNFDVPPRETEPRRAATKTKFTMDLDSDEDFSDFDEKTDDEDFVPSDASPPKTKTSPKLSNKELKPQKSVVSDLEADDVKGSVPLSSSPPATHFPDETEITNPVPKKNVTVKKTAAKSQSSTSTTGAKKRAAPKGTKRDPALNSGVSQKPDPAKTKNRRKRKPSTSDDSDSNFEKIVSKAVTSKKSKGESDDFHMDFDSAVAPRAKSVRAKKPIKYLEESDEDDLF

Compound: CC[C@@]1(O)C[C@H](O[C@H]2C[C@H](N(C)C)[C@H](O[C@H]3C[C@H](O)[C@H](O)[C@H](C)O3)[C@H](C)O2)c2c(cc3c(c2O)C(=O)c2c(O)cccc2C3=O)[C@H]1C(=O)OC
IC50 (MEL-JUSO [1]): 0.423 µM
Activity ([2]; filed as modulator): Active
IC50 (U-87 MG): 0.448 µM
IC50 (K562): 0.211 µM
Activity (DNA [3]): inactive
IC50 (DU-145): 0.509 µM
IC50 (PC-3): 0.383 µM
IC50 (HCT-116): 0.261 µM
Drug uptake [4]: Active
Activity (MEL-JUSO [5]): Active
Activity (DNA [6]): inactive

Compound: COc1cccc2c1C(=O)c1c(O)c3c(c(O)c1C2=O)C[C@@](O)(C(=O)CO)C[C@@H]3O[C@H]1C[C@H](N)[C@H](O[C@H]2C[C@H](O)[C@H](O[C@H]3CCC(=O)[C@H](C)O3)[C@H](C)O2)[C@H](C)O1
IC50 (MEL-JUSO [1]): 1.81 µM
Activity ([2]; filed as modulator): Active
IC50 (U-87 MG): 2.21 µM
IC50 (K562): 1.41 µM
Activity (DNA [3]): Active
IC50 (DU-145): 1.36 µM
IC50 (PC-3): 1.54 µM
IC50 (HCT-116): 1.86 µM
Activity (MEL-JUSO [5]): inactive
Drug uptake [7]: Not Active
Activity (DNA [6]): Active

Compound: CC[C@@]1(O)C[C@H](O[C@H]2C[C@H](N)[C@H](O)[C@H](C)O2)c2c(cc3c(c2O)C(=O)c2c(O)cccc2C3=O)[C@H]1C(=O)OC
Activity ([2]; filed as modulator): Active
Activity (DNA [3]): inactive
Drug uptake [4]: Not Active
Activity (MEL-JUSO [5]): inactive
Activity (DNA [6]): inactive

Compound: COc1cccc2c1C(=O)c1c(O)c3c(c(O)c1C2=O)C[C@@](O)(C(=O)CO)C[C@@H]3O[C@H]1C[C@H](N)[C@H](O)[C@H](C)O1 [DOXORUBICIN]
IC50 (MEL-JUSO [1]): 0.237 µM
Activity ([2]; filed as modulator): Active
IC50 (U-87 MG): 0.381 µM
IC50 (K562): 0.361 µM
Activity (DNA [3]): Active
IC50 (DU-145): 0.534 µM
IC50 (PC-3): 1.15 µM
IC50 (HCT-116): 0.579 µM
Activity (MEL-JUSO [5]): Active
Activity (DNA [6]): Active

Compound: CC[C@@]1(O)C[C@H](O[C@H]2C[C@H](N(C)C)[C@H](O[C@H]3C[C@H](O)[C@H](O[C@H]4CCC(=O)[C@H](C)O4)[C@H](C)O3)[C@H](C)O2)c2c(cc3c(c2O)C(=O)c2c(O)cccc2C3=O)[C@H]1C(=O)OC [ACLARUBICIN]
IC50 (MEL-JUSO [1]): 0.048 µM
Activity ([2]; filed as modulator): Active
IC50 (U-87 MG): 0.137 µM
IC50 (K562): 0.076 µM
Activity (DNA [3]): inactive
IC50 (DU-145): 0.129 µM
IC50 (PC-3): 0.101 µM
IC50 (HCT-116): 0.04 µM
Activity (MEL-JUSO [5]): Active
Activity (DNA [6]): inactive

Activity [2]: inactive
Drug uptake [7]: Not Active
Compound: COc1cccc2c1C(=O)c1c(O)c3c(c(O)c1C2=O)C[C@@](O)(C(=O)CO)C[C@@H]3O[C@H]1C[C@H](N)[C@H](O[C@H]2C[C@H](O)[C@H](O)[C@H](C)O2)[C@H](C)O1
Activity (DNA [3]): inactive
Activity (MEL-JUSO [5]): inactive
Activity (DNA [6]): inactive

Compound: COc1cccc2c1C(=O)c1c(O)c3c(c(O)c1C2=O)C[C@@](O)(C(=O)CO)C[C@@H]3O[C@H]1C[C@H](N(C)C)[C@H](O[C@H]2C[C@H](O)[C@H](O[C@H]3CCC(=O)[C@H](C)O3)[C@H](C)O2)[C@H](C)O1
IC50 (MEL-JUSO [1]): 0.007 µM
Activity ([2]; filed as modulator): Active
IC50 (U-87 MG): 0.033 µM
IC50 (K562): 0.026 µM
Activity (DNA [3]): inactive
IC50 (DU-145): 0.017 µM
IC50 (PC-3): 0.034 µM
IC50 (HCT-116): 0.008 µM
Activity (MEL-JUSO [5]): Active
fold change (FC) [7]: 4
Activity (DNA [6]): inactive

Compound: CC[C@@]1(O)C[C@H](O[C@H]2C[C@H](N)[C@H](O[C@H]3C[C@H](O)[C@H](O[C@H]4CCC(=O)[C@H](C)O4)[C@H](C)O3)[C@H](C)O2)c2c(cc3c(c2O)C(=O)c2c(O)cccc2C3=O)[C@H]1C(=O)OC
Activity ([2]; filed as modulator): Active
IC50 (K562): 3.04 µM
Activity (DNA [3]): inactive
Drug uptake [4]: Active
Activity (MEL-JUSO [5]): inactive
Activity (DNA [6]): inactive

Compound: COc1cccc2c1C(=O)c1c(O)c3c(c(O)c1C2=O)C[C@@](O)(C(=O)CO)C[C@@H]3O[C@H]1C[C@H](N(C)C)[C@H](O[C@H]2C[C@H](O)[C@H](O)[C@H](C)O2)[C@H](C)O1
IC50 (MEL-JUSO [1]): 1.57 µM
Activity ([2]; filed as modulator): Active
IC50 (U-87 MG): 0.603 µM
IC50 (K562): 2.41 µM
Activity (DNA [3]): inactive
IC50 (DU-145): 3.2 µM
IC50 (PC-3): 3.2 µM
IC50 (HCT-116): 1.37 µM
Activity (MEL-JUSO [5]): Active
Drug uptake [7]: Not Active
Activity (DNA [6]): inactive
